The values that follow come from ChEMBL document CHEMBL4837207, “Discovery of pyrrolo[2,3-d]pyrimidine derivatives as potent Axl inhibitors: Design, synthesis and biological evaluation” (Eur J Med Chem, 2021).

Where only a bound is given, the exact number is not on record here.

Assay [1] concerns the target Ephrin type-A receptor 2 (Homo sapiens, UniProt P29317). Nature of the assay: Inhibition of EPHA2 (unknown origin) by ELISA. Background: An ELISA detects its analyte on a solid surface through an enzyme-linked reagent.
Assay [2] concerns the target Hepatocyte growth factor receptor (Homo sapiens, UniProt P08581). Briefly: Inhibition of c-met phosphorylation at Y1234/Y1235 residues in human MKN-45 cells by Western blot analysis. In kind it is cell-based. As to conditions: dose 2.5-20 nM. In outline: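 Cells in exponential growth (BaF3 engineered to stably express constitutively active human wild-type TEL-Axl; MKN-45) exposed to the indicated concentrations for 2 h, then lysed in 1× SDS sample buffer. Phosphorylated proteins detected by Western blot.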

For assay [3], the target named is T1, Receptor-type tyrosine-protein kinase FLT3 (Homo sapiens, UniProt P36888).
T1 sequence (P36888 whole entry): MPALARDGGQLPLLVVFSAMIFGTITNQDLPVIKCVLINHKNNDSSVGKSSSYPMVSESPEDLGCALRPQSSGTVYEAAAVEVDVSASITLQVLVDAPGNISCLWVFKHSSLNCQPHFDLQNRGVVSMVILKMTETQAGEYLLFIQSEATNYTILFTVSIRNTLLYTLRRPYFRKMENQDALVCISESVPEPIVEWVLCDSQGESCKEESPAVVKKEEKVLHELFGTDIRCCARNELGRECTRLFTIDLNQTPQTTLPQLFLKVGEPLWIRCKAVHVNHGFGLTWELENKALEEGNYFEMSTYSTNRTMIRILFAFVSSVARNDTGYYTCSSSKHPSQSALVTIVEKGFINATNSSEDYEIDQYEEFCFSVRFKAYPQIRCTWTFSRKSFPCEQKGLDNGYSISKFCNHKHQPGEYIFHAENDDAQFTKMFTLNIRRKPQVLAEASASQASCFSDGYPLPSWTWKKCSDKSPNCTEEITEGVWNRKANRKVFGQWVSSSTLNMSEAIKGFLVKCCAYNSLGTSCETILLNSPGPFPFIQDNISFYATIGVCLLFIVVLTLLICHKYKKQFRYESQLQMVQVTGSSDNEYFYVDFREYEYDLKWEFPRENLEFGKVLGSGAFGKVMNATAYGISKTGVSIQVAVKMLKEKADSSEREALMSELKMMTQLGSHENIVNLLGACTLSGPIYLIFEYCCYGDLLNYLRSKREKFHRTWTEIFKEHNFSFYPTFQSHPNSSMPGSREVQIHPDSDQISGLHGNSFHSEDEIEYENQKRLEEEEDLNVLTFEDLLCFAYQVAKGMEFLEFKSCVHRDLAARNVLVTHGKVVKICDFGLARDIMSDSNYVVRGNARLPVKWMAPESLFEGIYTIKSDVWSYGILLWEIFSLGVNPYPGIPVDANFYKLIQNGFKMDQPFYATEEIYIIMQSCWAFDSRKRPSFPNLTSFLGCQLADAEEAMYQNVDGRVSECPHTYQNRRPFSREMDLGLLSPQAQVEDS
Nature of the assay: Inhibition of FLT-3 (unknown origin) by ELISA.

Assay [4] addresses T2, Tyrosine-protein kinase receptor UFO (Homo sapiens, UniProt P30530).
T2 sequence (P30530 whole entry): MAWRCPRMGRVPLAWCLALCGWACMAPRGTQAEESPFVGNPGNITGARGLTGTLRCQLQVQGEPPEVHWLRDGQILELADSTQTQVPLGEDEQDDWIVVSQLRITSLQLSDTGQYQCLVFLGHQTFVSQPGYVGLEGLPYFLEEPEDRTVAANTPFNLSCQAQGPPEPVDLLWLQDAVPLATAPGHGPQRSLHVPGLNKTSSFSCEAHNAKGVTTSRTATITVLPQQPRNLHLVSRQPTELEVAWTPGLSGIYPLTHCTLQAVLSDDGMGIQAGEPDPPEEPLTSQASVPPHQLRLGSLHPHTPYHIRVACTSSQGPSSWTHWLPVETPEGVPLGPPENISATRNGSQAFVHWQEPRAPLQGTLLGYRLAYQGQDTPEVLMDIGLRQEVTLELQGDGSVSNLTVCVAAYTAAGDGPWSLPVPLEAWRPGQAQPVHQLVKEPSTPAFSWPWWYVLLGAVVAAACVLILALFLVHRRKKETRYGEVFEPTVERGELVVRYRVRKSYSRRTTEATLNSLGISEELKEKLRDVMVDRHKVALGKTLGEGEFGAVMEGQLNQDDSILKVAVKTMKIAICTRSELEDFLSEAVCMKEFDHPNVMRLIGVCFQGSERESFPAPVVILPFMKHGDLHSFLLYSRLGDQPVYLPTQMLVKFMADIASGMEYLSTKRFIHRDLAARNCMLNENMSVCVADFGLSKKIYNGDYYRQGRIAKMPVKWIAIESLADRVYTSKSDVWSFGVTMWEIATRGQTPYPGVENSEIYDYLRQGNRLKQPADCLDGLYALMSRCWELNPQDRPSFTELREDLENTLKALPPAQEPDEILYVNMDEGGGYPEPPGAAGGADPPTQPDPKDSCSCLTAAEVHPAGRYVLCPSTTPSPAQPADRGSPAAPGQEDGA
Briefly: Inhibition of AXL (unknown origin) by ELISA.

Assay [5] concerns the target Proto-oncogene tyrosine-protein kinase Src (Homo sapiens, UniProt P12931). Nature of the assay: Inhibition of SRC (unknown origin) by ELISA.

By IC50 is commonly meant the concentration at which inhibition is half-maximal.

Hepatocyte growth factor receptor, sequence (P08581 whole entry): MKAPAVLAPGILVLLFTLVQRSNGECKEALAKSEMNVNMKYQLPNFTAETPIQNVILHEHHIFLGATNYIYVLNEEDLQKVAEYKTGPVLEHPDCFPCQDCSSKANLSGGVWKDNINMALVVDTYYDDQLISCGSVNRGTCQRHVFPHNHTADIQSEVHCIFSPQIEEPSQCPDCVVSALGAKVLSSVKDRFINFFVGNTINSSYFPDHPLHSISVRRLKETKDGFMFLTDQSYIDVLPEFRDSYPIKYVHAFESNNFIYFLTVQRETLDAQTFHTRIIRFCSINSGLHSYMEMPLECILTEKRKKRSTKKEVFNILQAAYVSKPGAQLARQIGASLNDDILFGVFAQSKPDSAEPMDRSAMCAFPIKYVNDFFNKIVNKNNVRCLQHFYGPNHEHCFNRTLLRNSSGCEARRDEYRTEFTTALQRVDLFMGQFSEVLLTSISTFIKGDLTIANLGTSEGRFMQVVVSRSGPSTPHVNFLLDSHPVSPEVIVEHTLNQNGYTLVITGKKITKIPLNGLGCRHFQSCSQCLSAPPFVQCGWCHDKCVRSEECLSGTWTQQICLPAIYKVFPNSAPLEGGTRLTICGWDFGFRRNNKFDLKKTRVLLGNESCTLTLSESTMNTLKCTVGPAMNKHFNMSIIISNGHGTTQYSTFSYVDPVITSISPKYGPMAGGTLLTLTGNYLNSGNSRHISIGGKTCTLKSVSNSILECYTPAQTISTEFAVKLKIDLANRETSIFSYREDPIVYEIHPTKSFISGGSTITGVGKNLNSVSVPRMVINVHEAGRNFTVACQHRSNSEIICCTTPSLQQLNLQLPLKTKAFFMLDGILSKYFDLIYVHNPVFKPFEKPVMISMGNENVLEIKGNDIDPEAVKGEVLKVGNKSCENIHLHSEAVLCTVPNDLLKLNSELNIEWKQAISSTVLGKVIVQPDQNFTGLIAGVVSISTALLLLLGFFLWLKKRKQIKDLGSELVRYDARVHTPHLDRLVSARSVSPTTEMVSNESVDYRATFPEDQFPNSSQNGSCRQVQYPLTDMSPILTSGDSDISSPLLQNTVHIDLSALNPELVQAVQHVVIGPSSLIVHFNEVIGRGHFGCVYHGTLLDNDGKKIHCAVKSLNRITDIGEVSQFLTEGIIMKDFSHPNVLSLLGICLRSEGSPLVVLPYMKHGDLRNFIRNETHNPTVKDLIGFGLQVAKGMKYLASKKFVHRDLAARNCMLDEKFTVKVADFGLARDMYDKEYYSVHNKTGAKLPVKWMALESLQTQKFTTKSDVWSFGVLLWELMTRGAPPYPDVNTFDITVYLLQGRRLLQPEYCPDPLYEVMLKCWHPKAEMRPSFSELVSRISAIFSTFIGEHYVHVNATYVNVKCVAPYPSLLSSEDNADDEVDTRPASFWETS
Ephrin type-A receptor 2, sequence (P29317 whole entry): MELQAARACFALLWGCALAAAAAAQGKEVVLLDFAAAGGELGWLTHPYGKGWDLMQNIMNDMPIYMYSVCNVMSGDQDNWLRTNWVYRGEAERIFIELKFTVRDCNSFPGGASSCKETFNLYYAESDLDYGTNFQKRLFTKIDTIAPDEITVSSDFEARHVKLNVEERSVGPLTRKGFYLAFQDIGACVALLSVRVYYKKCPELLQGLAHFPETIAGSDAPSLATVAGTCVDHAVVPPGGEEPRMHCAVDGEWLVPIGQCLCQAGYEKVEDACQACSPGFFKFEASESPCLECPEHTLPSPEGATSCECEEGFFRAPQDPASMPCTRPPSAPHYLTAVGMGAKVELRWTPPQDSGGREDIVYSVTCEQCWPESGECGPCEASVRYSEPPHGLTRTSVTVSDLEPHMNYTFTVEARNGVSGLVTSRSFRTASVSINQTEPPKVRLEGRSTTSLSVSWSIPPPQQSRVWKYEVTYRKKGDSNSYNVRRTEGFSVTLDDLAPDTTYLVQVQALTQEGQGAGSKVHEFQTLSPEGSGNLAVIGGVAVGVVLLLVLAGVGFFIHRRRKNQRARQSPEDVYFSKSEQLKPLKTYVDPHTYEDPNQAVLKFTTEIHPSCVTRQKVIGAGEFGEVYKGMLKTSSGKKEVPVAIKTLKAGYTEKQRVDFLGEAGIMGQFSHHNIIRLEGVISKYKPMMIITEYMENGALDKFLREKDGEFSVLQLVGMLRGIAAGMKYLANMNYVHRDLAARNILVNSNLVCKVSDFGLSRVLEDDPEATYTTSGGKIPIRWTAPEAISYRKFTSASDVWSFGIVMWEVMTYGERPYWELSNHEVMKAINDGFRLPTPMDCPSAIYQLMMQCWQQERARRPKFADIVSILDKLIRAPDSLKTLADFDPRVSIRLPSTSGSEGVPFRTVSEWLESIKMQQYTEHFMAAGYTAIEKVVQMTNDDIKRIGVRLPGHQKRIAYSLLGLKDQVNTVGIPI
Proto-oncogene tyrosine-protein kinase Src, sequence (P12931 2-536 limits assumed): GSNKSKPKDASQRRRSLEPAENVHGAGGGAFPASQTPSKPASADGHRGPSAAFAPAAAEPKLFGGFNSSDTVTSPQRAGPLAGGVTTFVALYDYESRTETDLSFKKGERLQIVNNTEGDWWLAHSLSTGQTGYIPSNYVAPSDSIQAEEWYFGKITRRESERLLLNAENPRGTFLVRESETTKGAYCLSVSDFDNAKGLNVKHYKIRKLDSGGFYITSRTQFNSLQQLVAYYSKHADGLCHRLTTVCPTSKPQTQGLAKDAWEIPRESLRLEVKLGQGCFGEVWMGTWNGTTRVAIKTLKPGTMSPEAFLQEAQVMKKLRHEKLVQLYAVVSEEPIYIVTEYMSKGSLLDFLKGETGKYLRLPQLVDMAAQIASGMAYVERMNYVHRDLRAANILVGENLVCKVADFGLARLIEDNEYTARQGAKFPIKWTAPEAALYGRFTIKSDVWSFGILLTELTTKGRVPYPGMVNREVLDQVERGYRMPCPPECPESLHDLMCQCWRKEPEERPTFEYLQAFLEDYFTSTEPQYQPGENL

With `CC(C)n1cc(C(=O)Nc2cc(F)c(-c3c[nH]c4ncnc(N)c34)cc2F)c(=O)c(-c2ccc(F)cc2)c1`, the IC50 in assay [1] is greater than 500 nM; in assay [3], greater than 1000 nM; in assay [4] it was less than 0.2 nM; in assay [5] it was greater than 1000 nM. Further, in assay [2], the inhibition entry is “Dose-Dependent Effect”.
